Assay results reported in ChEMBL document CHEMBL2321723, “Synthesis and mechanistic studies of novel spin-labeled combretastatin derivatives as potential antineoplastic agents” (Bioorg Med Chem, 2013).
The source made the active and inactive calls. The calls are words filed in the database; no cut-off is given here.

Key:
HeLa [1] = experiment: Cytotoxicity against human HeLa cells after 24 hrs by MTT assay; assay type: functional, cell-based
Procedure, shortened: (§1)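 MTT assay in RPMI 1640 with 10% fetal calf serum, 2 mM L-glutamine and […]. Log-phase cells seeded, attached 24 h at 37 °C and 5% CO₂, then treated at 0–100 μM. Compounds dissolved in DMSO (1 mg/mL stock), DMSO below 0.1% in wells. Five wells per concentration, triplicate experiments. Blank-corrected OD taken as % of untreated growth, IC50 = 50% inhibition.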

K562 = experiment: Cytotoxicity against human K562 cells after 24 hrs by MTT assay; assay type: functional, cell-based; procedure, shortened: as §1
[2] = Cytotoxicity against human […] cells after 24 hrs by MTT assay; assay type: functional, cell-based; procedure, shortened: as §1
HepG2 = experiment: Cytotoxicity against human HepG2 cells after 24 hrs by MTT assay; assay type: functional, cell-based; procedure, shortened: as §1
HeLa [3] = experiment: Induction of apoptosis in human HeLa cells at 3 uM after 24 hrs by FITC/AnnexinV-based flow cytometric analysis (reference value: 0.98%); assay type: functional
HeLa [4] = experiment: Induction of apoptosis in human HeLa cells assessed as late apoptotic cells at 0.375 to 3 uM after 24 hrs by FITC/AnnexinV-based flow cytometric analysis (reference value: 0.81%); assay type: functional
HeLa [5] = experiment: Cell cycle arrest in human HeLa cells assessed as accumulation in subG1 phase after 36 hrs by PI-staining based flow cytometric analysis; assay type: functional
Procedure, shortened: (§2)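 HeLa cells (1 × 10⁵) exposed 36 h to 0, 0.375, 1.5 or 3 μM; washed twice in ice-cold PBS, harvested and fixed. Then RNase A (0.1 mg/mL, 37 °C, 30 min) and propidium iodide staining (30 min on ice, dark). Flow cytometry gave sub-G1, G1, S and G2 fractions, compared with untreated cultures.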

HeLa [6] = experiment: Cell cycle arrest in human HeLa cells assessed as accumulation in subG1 phase at 1.5 uM after 36 hrs by PI-staining based flow cytometric analysis (reference value: 0.2%); assay type: functional; procedure, shortened: as §2
HeLa [7] = experiment: Induction of apoptosis in human HeLa cells at 1.5 uM after 24 hrs by FITC/AnnexinV-based flow cytometric analysis (reference value: 0.98%); assay type: functional
HeLa [8] = experiment: Cell cycle arrest in human HeLa cells assessed as decrease in S phase after 36 hrs by PI-staining based flow cytometric analysis; assay type: functional; procedure, shortened: as §2
HeLa [9] = experiment: Induction of apoptosis in human HeLa cells assessed as early apoptotic cells at 0.375 to 3 uM after 24 hrs by FITC/AnnexinV-based flow cytometric analysis (reference value: 0.17%); assay type: functional
HeLa [10] = experiment: Cell cycle arrest in human HeLa cells assessed as accumulation in G1 phase after 36 hrs by PI-staining based flow cytometric analysis; assay type: functional; procedure, shortened: as §2
HeLa [11] = experiment: Induction of apoptosis in human HeLa cells at 0.375 uM after 24 hrs by FITC/AnnexinV-based flow cytometric analysis (reference value: 0.98%); assay type: functional
Capra hircus [12] = species on record: Capra hircus; experiment: Inhibition of goat tubulin polymerization at 3 uM after 30 mins by transmission electron microscopic analysis
Procedure, shortened: (§3)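 Microtubule protein from goat brain purified by repeated warm polymerisation and cold depolymerisation cycles with glycerol, ATP and GTP. Tubulin incubated ± compound 30 min at 37 °C in 80 mM PIPES pH 6.9, 1 mM MgCl₂, […], 30% glycerol, 1 mM GTP. Fixed in 0.5% glutaraldehyde, grids stained with uranyl acetate, viewed by TEM at 100 kV.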

HeLa [13] = experiment: Cell cycle arrest in human HeLa cells assessed as accumulation in subG1 phase at 0.375 uM after 36 hrs by PI-staining based flow cytometric analysis (reference value: 0.2%); assay type: functional; procedure, shortened: as §2
HeLa [14] = experiment: Cell cycle arrest in human HeLa cells assessed as accumulation in G1 phase at 3 uM after 36 hrs by PI-staining based flow cytometric analysis (reference value: 47.36%); assay type: functional; procedure, shortened: as §2
HeLa [15] = experiment: Cell cycle arrest in human HeLa cells assessed as accumulation in G1 phase at 1.5 uM after 36 hrs by PI-staining based flow cytometric analysis (reference value: 47.36%); assay type: functional; procedure, shortened: as §2
HeLa [16] = experiment: Cell cycle arrest in human HeLa cells assessed as accumulation in G1 phase at 0.375 uM after 36 hrs by PI-staining based flow cytometric analysis (reference value: 47.36%); assay type: functional; procedure, shortened: as §2
Capra hircus [17] = species on record: Capra hircus; experiment: Inhibition of goat tubulin polymerization assessed as club shaped cytoskeleton at 3 uM after 30 mins by transmission electron microscopic analysis; procedure, shortened: as §3
HeLa [18] = experiment: Cell cycle arrest in human HeLa cells assessed as accumulation in subG1 phase at 3 uM after 36 hrs by PI-staining based flow cytometric analysis (reference value: 0.2%); assay type: functional; procedure, shortened: as §2
HeLa [19] = experiment: Cell cycle arrest in human HeLa cells assessed as decrease in G2 phase after 36 hrs by PI-staining based flow cytometric analysis; assay type: functional; procedure, shortened: as §2

SMILES	IC50 (HeLa [1]; hela)	IC50 (K562; k562)	IC50 [2]	IC50 (HepG2; hepg2)	other results
CC[C@H](C)[C@H](NC(=O)OC1CC(C)(C)N([O])C(C)(C)C1)C(=O)Nc1cc(/C=C\c2cc(OC)c(OC)c(OC)c2)ccc1OC	2.33 µM	18.8 µM	3.07 µM	2.19 µM	–
COc1ccc(/C=C\c2cc(OC)c(OC)c(OC)c2)cc1NC(=O)[C@H](CCSC)NC(=O)OC1CC(C)(C)N([O])C(C)(C)C1	1.16 µM	4.15 µM	1.68 µM	2.05 µM	–
COc1ccc(/C=C\c2cc(OC)c(OC)c(OC)c2)cc1NC(=O)[C@@H]1CCCN1C(=O)OC1CC(C)(C)N([O])C(C)(C)C1	3.39 µM	5.53 µM	4.71 µM	4.48 µM	–
COc1ccc(/C=C\c2cc(OC)c(OC)c(OC)c2)cc1NC(=O)[C@H](C)NC(=O)OC1CC(C)(C)N([O])C(C)(C)C1	0.39 µM	1.56 µM	0.96 µM	0.73 µM	–
COc1ccc(/C=C\c2cc(OC)c(OC)c(OC)c2)cc1NC(=O)C1=CC(C)(C)N([O])C(C)(C)C1	8.57 µM	15.6 µM	6.21 µM	10.7 µM	–
COc1ccc(/C=C\c2cc(OC)c(OC)c(OC)c2)cc1N	–	–	–	–	IC50 (HeLa [1]; Homo sapiens, HeLa, 24 h): 0.403 µM; IC50 (K562; Homo sapiens, K562, 24 h): 0.12 µM; IC50 ([2]; Homo sapiens, 24 h): 0.014 µM; IC50 (HepG2; Homo sapiens, HepG2, 24 h): 0.028 µM
COc1ccc(/C=C\c2cc(OC)c(OC)c(OC)c2)cc1NC(=O)[C@H](Cc1c[nH]c2ccccc12)NC(=O)OC1CC(C)(C)N([O])C(C)(C)C1	2.08 µM	0.56 µM	3.55 µM	2.27 µM	–
COc1ccc(/C=C\c2cc(OC)c(OC)c(OC)c2)cc1NC(=O)C1=CC(C)(C)N([O])C1(C)C	42.3 µM	> 100 µM	> 100 µM	38.8 µM	–
COc1ccc(/C=C\c2cc(OC)c(OC)c(OC)c2)cc1NC(=O)C1CC(C)(C)N([O])C1(C)C (stereo not drawn)	7.6 µM	10.4 µM	4.93 µM	25 µM	–
COc1ccc(/C=C\c2cc(OC)c(OC)c(OC)c2)cc1NC(=O)[C@@H](NC(=O)OC1CC(C)(C)N([O])C(C)(C)C1)C(C)C	0.15 µM	12 µM	0.43 µM	1.05 µM	–
COc1ccc(/C=C\c2cc(OC)c(OC)c(OC)c2)cc1NC(=O)[C@H](Cc1ccccc1)NC(=O)OC1CC(C)(C)N([O])C(C)(C)C1	8.37 µM	5.8 µM	6.33 µM	0.28 µM	–
COc1ccc(/C=C\c2cc(OC)c(OC)c(OC)c2)cc1NC(=O)C1CC(C)(C)N([O])C(C)(C)C1	59.2 µM	16.9 µM	42.5 µM	51.2 µM	–
COc1cc([C@@H]2c3cc4c(cc3[C@@H](O[C@@H]3O[C@@H]5CO[C@@H](C)O[C@H]5[C@H](O)[C@H]3O)[C@H]3COC(=O)[C@H]23)OCO4)cc(OC)c1O [ETOPOSIDE]	–	–	–	–	IC50 (HeLa [1]; Homo sapiens, HeLa, 24 h): 17.7 µM; IC50 (K562; Homo sapiens, K562, 24 h): 2.85 µM; IC50 ([2]; Homo sapiens, 24 h): 26.9 µM; IC50 (HepG2; Homo sapiens, HepG2, 24 h): 104 µM
COc1ccc(/C=C\c2cc(OC)c(OC)c(OC)c2)cc1NC(=O)CNC(=O)OC1CC(C)(C)N([O])C(C)(C)C1	0.41 µM	1.09 µM	0.39 µM	0.98 µM	Activity (HeLa [3]): 66.54%; Activity (HeLa [4]): 13.96%; Activity (HeLa [5]): Dose-dependent effect; Activity (HeLa [6]): 16.71%; Activity (HeLa [7]): 55.75%; Activity (HeLa [8]): Dose-dependent effect; Activity (HeLa [9]): 52.6%; Activity (HeLa [10]): Dose-dependent effect; Activity (HeLa [11]): 43.99%; inhibition (Capra hircus [12]): Active; Activity (HeLa [13]): 1.14%; Activity (HeLa [14]): 96.25%; Activity (HeLa [15]): 85.82%; Activity (HeLa [16]): 32.85%; inhibition (Capra hircus [17]): Active; Activity (HeLa [18]): 32.42%; Activity (HeLa [19]): Dose-dependent effect
